Data as given in ChEMBL document CHEMBL1141574, “A comparison of chloroambucil- and xylene-containing polyamines leads to improved ligands for accessing the polyamine transport system” (J Med Chem, 2008).

Tests used:
CHO = test: Cytotoxicity against PAT active CHO cells after 48 hrs; type: cell-based; details: Cricetulus griseus
In short: (§1)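 CHO and CHO-MG grown in RPMI with 10% FCS, glutamine, penicillin/streptomycin and 2 mM aminoguanidine; CHO-MG medium also has L-proline (2 µg/mL); 37 °C, 5% CO2. Cells plated at 1 × 10⁴ cells/mL and drug added after overnight incubation. After 48 h exposure, growth read as MTT formazan absorbance at 540 nm. IC50 is the concentration giving 50% reduction in relative growth; ratio is CHO-MG IC50 over CHO IC50.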

[1] = Inhibition of [3H]spermidine uptake at PAT in mouse L1210 cells; type: cell-based
[2] = tested on: polyamine transporter (PAT); test: Ratio of IC50 for PAT deficient CHO-MG cells to IC50 for PAT active CHO cells; type: cell-based, Cricetulus griseus; details: chinese hamster, PAT-deficient CHO-MG cells and PAT-active CHO cells; read-out: Ratio IC50; in short: as §1
CHO-MG = test: Cytotoxicity against PAT deficient CHO-MG cells after 48 hrs; type: cell-based; details: Cricetulus griseus; in short: as §1
L1210 [3] = test: Cytotoxicity against mouse L1210 cells after 48 hrs; type: functional, cell-based; details: L1210, 48 h
In short: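 L1210 cells in early to mid log phase, viability checked by trypan blue, grown in RPMI with 10% FCS, glutamine, antibiotics and 2 mM aminoguanidine at 37 °C, 5% CO2. Seeded at 6 × 10⁴ cells/mL with drug added at seeding. After 48 h exposure, growth read as MTT formazan at 540 nm. IC50 is the concentration reducing relative growth by 50%.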

L1210 [4] = test: Cytotoxicity against mouse L1210 cells in presence of ODC inhibitor difluoromethylornithine; type: functional, cell-based
[5] = Chemical stability in phosphate buffer assessed as degraded compound after 48 hrs; type: physicochemical; details: read-out: Activity
In short: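 NMR in phosphate buffer, pD 7.4, in D2O; sample held 48 h at 37 °C, then the fraction of conjugate degraded was read.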

L1210 [6] = test: Cytotoxicity against mouse L1210 cells after 24 hrs in presence of spermidine; type: functional, cell-based; details: L1210, 24 h
FL5.12 [7] = test: Induction of apoptosis in 2 ng/ml IL3-induced mouse FL5.12A cells at 10 uM; type: functional
In short: (§2)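 FL5.12A pro-B cells in RPMI1640 with 10% heat-inactivated FCS, antibiotics and IL-3 (2, 0.1 or 0 ng/mL) at 37 °C, 5% CO2. Preincubated 24 h at 5 × 10⁶ cells/well, then given 10 µM compound with aminoguanidine for 24 h. Result is % annexin-positive cells; run in triplicate.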

FL5.12 [8] = test: Induction of apoptosis in mouse FL5.12A cells treated after DMSO shock at 10 uM in presence of spermidine; type: functional
In short: (§3)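 FL5.12A cells held 24 h at 2, 0.1 or 0 ng/mL IL-3 (5 × 10⁶ cells/well), treated overnight with or without spermidine (100 µM), then washed and exposed to 10% DMSO for 2 min. Washed twice in Hank's medium and incubated 2 h at 37 °C. Apoptosis read as % annexin-V-FITC-positive cells; run in duplicate.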

[9] = Induction of apoptosis in 0.1 ng/ml IL3-induced mouse FL5.12A cells at 10 uM after DMSO shock; type: functional
In short: (§4)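 FL5.12A pro-B cells in RPMI1640 with 10% heat-inactivated FCS and 1 mM aminoguanidine, 37 °C, 5% CO2. Preincubated 24 h with IL-3 at the stated level (5 × 10⁶ cells/well), then dosed overnight without spermidine. Washed, shocked 2 min in 10% DMSO, washed twice with Hank's, and held 2 h at 37 °C.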

FL5.12 [10] = test: Induction of apoptosis in mouse FL5.12A cells at 10 uM; type: functional; in short: as §2
FL5.12 [11] = test: Induction of apoptosis in 0.1 ng/ml IL3-induced mouse FL5.12A cells at 10 uM; type: functional; in short: as §2
FL5.12 [12] = test: Induction of apoptosis in mouse FL5.12A cells at 10 uM after DMSO shock; type: functional; in short: as §3
[13] = Induction of apoptosis in 2 ng/ml IL3-induced mouse FL5.12A cells treated after DMSO shock at 10 uM in presence of spermidine; type: functional
In short: (§5)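 FL5.12A pro-B cells in RPMI1640 with 10% heat-inactivated FCS and 1 mM aminoguanidine, 37 °C, 5% CO2. Preincubated 24 h at the stated IL-3 level (5 × 10⁶ cells/well), then dosed overnight with spermidine 100 µM. Washed, shocked 2 min in 10% DMSO, washed twice in Hank's, and held 2 h at 37 °C.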

[14] = Induction of apoptosis in 0.1 ng/ml IL3-induced mouse FL5.12A cells treated after DMSO shock at 10 uM in presence of spermidine; type: functional; in short: as §5
[15] = Induction of apoptosis in 2 ng/ml IL3-induced mouse FL5.12A cells at 10 uM after DMSO shock; type: functional; in short: as §4
FL5.12 [16] = test: Induction of apoptosis in 0.1 ng/ml IL3-induced mouse FL5.12A cells at 10 uM in presence of spermidine; type: functional
In short: (§6)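 FL5.12A cells held 24 h at 2, 0.1 or 0 ng/mL IL-3 (5 × 10⁶ cells/well), then treated with compound overnight with or without spermidine (100 µM). Apoptosis read as % annexin-V-FITC-positive cells by flow cytometry; run in duplicate.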

FL5.12 [17] = test: Induction of apoptosis in mouse FL5.12A cells at 10 uM in presence of spermidine; type: functional; in short: as §6
FL5.12 [18] = test: Induction of apoptosis in 2 ng/ml IL3-induced mouse FL5.12A cells at 10 uM in presence of spermidine; type: functional; in short: as §6
L1210 [19] = test: Cytotoxicity against mouse L1210 cells after 24 hrs in presence of 100 uM spermidine; type: functional, cell-based; details: L1210, 24 h

SMILES | IC50 (CHO) | Ki [1] | selectivity ratio [2] | IC50 (CHO-MG) | IC50 (L1210 [3]) | IC50 (L1210 [4]) | IC50 (L1210 [6]) | Activity (FL5.12 [7]) | Activity (FL5.12 [10]) | Activity (FL5.12 [11]) | further results
O=C(O)CCCc1ccc(N(CCCl)CCCl)cc1 [CHLORAMBUCIL] | 84.5 µM | > 150 µM | 1.32 | 111 µM | 14.1 µM | – | – | – | – | – | –
NCCCCNCCCCNCc1cccc2ccccc12 | 0.6 µM | 3.8 µM | > 164 | – | – | 0.43 µM | – | – | – | – | –
NCCCCNCCCCNCc1ccc(N(CCCl)CCCl)cc1 | > 100 µM | 5.97 µM | 1 | > 100 µM | 35.4 µM | – | 31.1 µM | – | – | – | degraded at 48 h [5]: 89%
NCCCNCCCCNCc1ccc(N(CCCl)CCCl)cc1 | > 100 µM | 12.4 µM | 1 | > 100 µM | 8.14 µM | – | 8.13 µM | – | – | – | –
NCCCCNCCCCNCc1ccccc1 | – | 4.5 µM | – | > 1000 µM | 36.3 µM | – | – | – | – | – | –
Cl.NCCCCNCCCCNCc1c2ccccc2c(CNCCCCNCCCCN)c2ccccc12 | 0.045 µM | 0.39 µM | > 2220 | > 100 µM | 0.78 µM | 0.22 µM | 5.52 µM | 5.56% | 8.64% | 6.07% | Activity (FL5.12 [8]): 16.69%; Activity [9]: 56.7%; Activity (FL5.12 [12]): 67.53%; Activity [13]: 12.9%; Activity [14]: 10.2%; Activity [15]: 44.7%
NCCCCNCCCCNCc1ccc(CNCCCCNCCCCN)cc1 | 0.074 µM | 0.52 µM | 677 | 50.2 µM | 0.16 µM | 0.36 µM | 6.89 µM | – | – | – | –
N=C(N)NN [PIMAGEDINE] | – | – | – | – | – | – | – | 5.17% | 79.69% | 3.72% | –
NCCCCNCCCN [SPERMIDINE] | – | – | – | – | – | – | – | 5.52% | 58.16% | 6.07% | –
NCCCCNCCCNCc1ccc(N(CCCl)CCCl)cc1 | > 100 µM | 2.66 µM | 1 | > 100 µM | 6.53 µM | – | 7.83 µM | – | – | – | –
Cl.NCCCCNCCCCNCc1c2ccccc2cc2ccccc12 | – | 1.8 µM | 148 | – | – | 0.09 µM | 0.83 µM | 67.71% | >95% | 80.41% | Activity (FL5.12 [16]): 33.87%; Activity (FL5.12 [17]): 46.2%; Activity (FL5.12 [18]): 37.3%
NCCCCNCCCCNCc1ccc(CNCCCCNCCCCN)c2ccccc12 | 0.12 µM | 0.17 µM | > 833 | > 100 µM | 0.25 µM | – | 6.42 µM | – | – | – | –
Cl.Cl.NCCCCNCc1c2ccccc2cc2ccccc12 | 7.7 µM | 32.2 µM | 1 | – | – | 9.78 µM | – | >95% | >95% | >95% | Activity (FL5.12 [16]): 35.59%; Activity (FL5.12 [17]): 35.32%; Activity (FL5.12 [18]): 47.28%; IC50 (L1210 [19]): 6.96 µM
